Results taken from ChEMBL document CHEMBL2203081 (Bioorg Med Chem Lett, 2012).
The source made the active and inactive calls. The calls are words filed in the database; no cut-off is given here.

Experiments:
[1] = biological target: NT-3 growth factor receptor (Homo sapiens) (UniProt Q16288); test: Inhibition of TRKC assessed as residual activity at 10 uM relative to control
[2] = biological target: Serine/threonine-protein kinase tousled-like 1 (Homo sapiens) (UniProt Q9UKI8); test: Inhibition of TLK1 assessed as residual activity at 10 uM relative to control
[3] = biological target: Dual specificity protein kinase CLK4 (Homo sapiens) (UniProt Q9HAZ1); test: Inhibition of CLK4 assessed as residual activity at 10 uM relative to control
How it was run: (§1)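 Competition kinase-binding assay (KINOMEscan) across a non-redundant panel of 329 kinases beyond the radiometric panel; residual binding expressed relative to control.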

[4] = biological target: Receptor-interacting serine/threonine-protein kinase 2 (Homo sapiens) (UniProt O43353); test: Inhibition of RIPK2 assessed as residual activity at 1 uM
[5] = biological target: Insulin-like growth factor 1 receptor (Homo sapiens) (UniProt P08069); test: Inhibition of IGF-1R assessed as residual activity at 1 uM
How it was run: (§2)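 Radioactivity-based enzymatic activity assay of the named kinase, run as part of a 131-kinase specificity panel at the National Centre for Protein Kinase Profiling (Dundee). Residual activity was read at the stated single inhibitor concentration.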

[6] = biological target: Mitogen-activated protein kinase 1 (Homo sapiens) (UniProt P28482); test: Inhibition of ERK2 assessed as residual activity at 1 uM; how it was run: as §2
[7] = biological target: Dual serine/threonine and tyrosine protein kinase (Homo sapiens) (UniProt Q6XUX3); test: Inhibition of RIPK5 assessed as residual activity at 10 uM relative to control
[8] = biological target: Receptor-interacting serine/threonine-protein kinase 2 (Homo sapiens) (UniProt O43353); test: Inhibition of RIPK2 assessed as residual activity at 10 uM relative to control
[9] = biological target: Bone morphogenetic protein receptor type-1A (Homo sapiens) (UniProt P36894); test: Inhibition of BMPR1A assessed as residual activity at 10 uM relative to control
[10] = biological target: Atypical kinase COQ8B, mitochondrial (Homo sapiens) (UniProt Q96D53); test: Inhibition of ADCK4 assessed as residual activity at 10 uM relative to control
[11] = test system: Tyrosine-protein kinase ABL1 (Homo sapiens), P00519 [F317I]; test: Inhibition of phosphorylated ABL1 F317I mutant assessed as residual activity at 10 uM relative to control
[12] = biological target: AP2-associated protein kinase 1 (Homo sapiens) (UniProt Q2M2I8); test: Inhibition of AAK1 assessed as residual activity at 10 uM relative to control
[13] = test system: Mus musculus; test: Inhibition of LRRK2 in mouse assessed as inhibition of Ser935 autophosphorylation in brain at 100 mg/kg, ip by immunoblot method; type: functional, organism-based; parameters: dose 100 mg/kg
[14] = test system: Plasma; test: AUClast in Swiss albino mouse plasma at 10 mg/kg, po; type: ADME, organism-based; parameters: dose 10 mg/kg, route oral, time 0 - last; conditions: in vivo
How it was run: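 Male Swiss Albino mice, single dose given intravenously (1 mg/kg) or orally (10 mg/kg). Drug measured in plasma and brain, with AUClast taken for each. The brain/plasma ratio is based on AUClast, and oral bioavailability is derived from the IV and PO plasma data.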

[15] = biological target: Receptor-interacting serine/threonine-protein kinase 2 (Homo sapiens) (UniProt O43353); test: Inhibition of RIPK2 assessed as residual activity at 10 uM
[16] = biological target: MAP kinase-activated protein kinase 5 (Homo sapiens) (UniProt Q8IW41); test: Inhibition of PRAK assessed as residual activity at 10 uM
[17] = biological target: T1, NUAK family SNF1-like kinase 1 (Homo sapiens) (UniProt O60285); test: Inhibition of NUAK1 assessed as residual activity at 10 uM
T1 sequence (whole entry): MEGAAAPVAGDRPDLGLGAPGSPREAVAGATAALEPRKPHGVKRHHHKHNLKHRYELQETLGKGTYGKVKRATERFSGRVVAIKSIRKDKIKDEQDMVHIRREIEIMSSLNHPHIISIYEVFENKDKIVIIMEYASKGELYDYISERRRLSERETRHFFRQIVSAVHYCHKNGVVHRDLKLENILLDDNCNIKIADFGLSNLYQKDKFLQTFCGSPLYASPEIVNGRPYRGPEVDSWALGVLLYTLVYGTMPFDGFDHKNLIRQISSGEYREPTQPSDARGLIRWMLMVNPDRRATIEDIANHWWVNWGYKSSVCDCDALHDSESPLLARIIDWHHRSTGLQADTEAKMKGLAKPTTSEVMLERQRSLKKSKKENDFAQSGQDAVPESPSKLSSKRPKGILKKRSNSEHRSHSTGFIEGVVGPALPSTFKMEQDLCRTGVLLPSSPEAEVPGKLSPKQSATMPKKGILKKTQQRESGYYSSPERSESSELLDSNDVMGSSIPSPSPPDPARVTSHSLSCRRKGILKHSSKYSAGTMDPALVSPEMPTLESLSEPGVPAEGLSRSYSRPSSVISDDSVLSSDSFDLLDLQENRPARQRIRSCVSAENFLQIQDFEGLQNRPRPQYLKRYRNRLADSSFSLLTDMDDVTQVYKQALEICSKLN

[18] = biological target: Ribosomal protein S6 kinase alpha-5 (Homo sapiens) (UniProt O75582); test: Inhibition of MSK1 assessed as residual activity at 10 uM
[19] = biological target: Mitogen-activated protein kinase 1 (Homo sapiens) (UniProt P28482); test: Inhibition of ERK2 assessed as residual activity at 10 uM; how it was run: as §2
[20] = biological target: Dual specificity tyrosine-phosphorylation-regulated kinase 1A (Homo sapiens) (UniProt Q13627); test: Inhibition of DYRK1A assessed as residual activity at 10 uM
How it was run: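 Standard radioactivity-based enzymatic kinase assays on a 131-kinase panel run by the Dundee profiling service; residual kinase activity recorded.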

[21] = biological target: Angiopoietin-1 receptor (Homo sapiens) (UniProt Q02763); test: Inhibition of TIE2 assessed as residual activity at 1 uM
[22] = biological target: Serine/threonine-protein kinase 3 (Homo sapiens) (UniProt Q13188); test: Inhibition of MST2 assessed as residual activity at 10 uM relative to control
[23] = biological target: Serine/threonine-protein kinase DCLK2 (Homo sapiens) (UniProt Q8N568); test: Inhibition of DCAMKL2 assessed as residual activity at 10 uM relative to control; how it was run: as §1
[24] = biological target: Serine/threonine-protein kinase DCLK1 (Homo sapiens) (UniProt O15075); test: Inhibition of DCAMKL1 assessed as residual activity at 10 uM relative to control; how it was run: as §1

Sequence of Receptor-interacting serine/threonine-protein kinase 2 (Homo sapiens) (O43353 whole entry): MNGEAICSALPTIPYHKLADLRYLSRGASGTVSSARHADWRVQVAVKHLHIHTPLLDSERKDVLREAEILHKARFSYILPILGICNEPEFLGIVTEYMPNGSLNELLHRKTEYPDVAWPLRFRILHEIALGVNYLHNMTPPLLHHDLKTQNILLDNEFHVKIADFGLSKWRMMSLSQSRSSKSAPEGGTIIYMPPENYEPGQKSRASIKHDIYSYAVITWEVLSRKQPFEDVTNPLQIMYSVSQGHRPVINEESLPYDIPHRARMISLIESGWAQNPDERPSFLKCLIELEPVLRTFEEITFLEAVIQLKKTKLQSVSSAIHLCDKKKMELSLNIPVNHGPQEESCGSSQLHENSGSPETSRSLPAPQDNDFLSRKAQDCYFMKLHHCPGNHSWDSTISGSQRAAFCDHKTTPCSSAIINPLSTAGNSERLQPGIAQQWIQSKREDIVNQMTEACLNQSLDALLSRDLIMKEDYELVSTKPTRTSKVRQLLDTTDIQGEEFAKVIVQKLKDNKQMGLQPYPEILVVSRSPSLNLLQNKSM
Sequence of Mitogen-activated protein kinase 1 (Homo sapiens) (P28482 whole entry): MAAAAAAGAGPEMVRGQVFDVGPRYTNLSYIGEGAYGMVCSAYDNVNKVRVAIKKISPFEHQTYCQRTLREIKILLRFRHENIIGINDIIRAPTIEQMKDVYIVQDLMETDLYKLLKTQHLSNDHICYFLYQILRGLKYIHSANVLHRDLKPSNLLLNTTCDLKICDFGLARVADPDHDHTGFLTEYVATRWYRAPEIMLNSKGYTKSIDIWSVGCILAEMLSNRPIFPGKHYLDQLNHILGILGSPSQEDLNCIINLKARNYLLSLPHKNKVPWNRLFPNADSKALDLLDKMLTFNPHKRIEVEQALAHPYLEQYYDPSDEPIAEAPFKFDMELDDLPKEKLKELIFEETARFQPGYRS
Sequence of Atypical kinase COQ8B, mitochondrial (Homo sapiens) (Q96D53 whole entry): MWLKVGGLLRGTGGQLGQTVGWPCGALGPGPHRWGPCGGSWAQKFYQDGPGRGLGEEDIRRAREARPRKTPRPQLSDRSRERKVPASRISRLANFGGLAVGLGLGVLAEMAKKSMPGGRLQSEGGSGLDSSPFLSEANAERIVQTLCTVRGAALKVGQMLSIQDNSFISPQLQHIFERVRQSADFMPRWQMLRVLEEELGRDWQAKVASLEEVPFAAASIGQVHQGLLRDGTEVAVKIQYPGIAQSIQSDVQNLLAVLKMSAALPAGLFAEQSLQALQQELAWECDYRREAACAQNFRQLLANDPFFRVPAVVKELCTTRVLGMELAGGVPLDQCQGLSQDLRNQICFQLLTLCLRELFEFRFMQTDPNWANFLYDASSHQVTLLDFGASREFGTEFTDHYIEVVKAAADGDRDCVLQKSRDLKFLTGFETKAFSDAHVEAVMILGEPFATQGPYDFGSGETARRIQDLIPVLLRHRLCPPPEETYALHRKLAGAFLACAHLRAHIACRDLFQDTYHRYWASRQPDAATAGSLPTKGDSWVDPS
Sequence of Serine/threonine-protein kinase 3 (Homo sapiens) (Q13188 whole entry): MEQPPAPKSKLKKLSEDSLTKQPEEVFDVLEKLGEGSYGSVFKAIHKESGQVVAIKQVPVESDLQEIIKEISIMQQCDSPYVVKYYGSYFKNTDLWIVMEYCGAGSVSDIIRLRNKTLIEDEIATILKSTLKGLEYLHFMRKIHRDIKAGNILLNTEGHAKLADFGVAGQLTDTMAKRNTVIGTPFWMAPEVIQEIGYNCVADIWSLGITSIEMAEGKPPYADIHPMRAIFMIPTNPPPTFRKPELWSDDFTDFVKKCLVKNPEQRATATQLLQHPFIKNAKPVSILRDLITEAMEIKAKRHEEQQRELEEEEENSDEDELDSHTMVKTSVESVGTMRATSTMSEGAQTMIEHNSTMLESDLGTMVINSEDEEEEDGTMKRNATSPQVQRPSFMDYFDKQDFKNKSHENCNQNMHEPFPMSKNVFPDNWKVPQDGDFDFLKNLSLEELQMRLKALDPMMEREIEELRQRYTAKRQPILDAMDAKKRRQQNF
Sequence of Insulin-like growth factor 1 receptor (Homo sapiens) (P08069 31-736 limits assumed): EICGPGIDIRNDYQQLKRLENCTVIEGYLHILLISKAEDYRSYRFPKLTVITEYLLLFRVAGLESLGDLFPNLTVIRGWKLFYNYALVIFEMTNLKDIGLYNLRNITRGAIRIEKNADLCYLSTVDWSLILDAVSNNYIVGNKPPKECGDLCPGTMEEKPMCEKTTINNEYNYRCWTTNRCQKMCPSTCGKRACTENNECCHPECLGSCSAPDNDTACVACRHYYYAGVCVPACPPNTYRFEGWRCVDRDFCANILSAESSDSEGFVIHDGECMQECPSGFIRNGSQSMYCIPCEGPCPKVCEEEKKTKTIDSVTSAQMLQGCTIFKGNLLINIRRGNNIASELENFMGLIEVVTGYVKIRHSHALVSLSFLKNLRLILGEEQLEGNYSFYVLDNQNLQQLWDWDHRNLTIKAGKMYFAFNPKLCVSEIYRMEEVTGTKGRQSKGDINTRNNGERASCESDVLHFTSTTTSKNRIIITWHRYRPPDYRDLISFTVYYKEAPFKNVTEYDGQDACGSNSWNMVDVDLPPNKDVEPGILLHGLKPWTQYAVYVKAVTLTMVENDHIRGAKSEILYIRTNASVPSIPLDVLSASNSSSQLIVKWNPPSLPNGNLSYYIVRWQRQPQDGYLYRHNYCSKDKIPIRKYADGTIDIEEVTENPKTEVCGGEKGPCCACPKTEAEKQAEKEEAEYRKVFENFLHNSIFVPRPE
Sequence of Insulin-like growth factor 1 receptor (Homo sapiens) (P08069 741-1367 limits assumed): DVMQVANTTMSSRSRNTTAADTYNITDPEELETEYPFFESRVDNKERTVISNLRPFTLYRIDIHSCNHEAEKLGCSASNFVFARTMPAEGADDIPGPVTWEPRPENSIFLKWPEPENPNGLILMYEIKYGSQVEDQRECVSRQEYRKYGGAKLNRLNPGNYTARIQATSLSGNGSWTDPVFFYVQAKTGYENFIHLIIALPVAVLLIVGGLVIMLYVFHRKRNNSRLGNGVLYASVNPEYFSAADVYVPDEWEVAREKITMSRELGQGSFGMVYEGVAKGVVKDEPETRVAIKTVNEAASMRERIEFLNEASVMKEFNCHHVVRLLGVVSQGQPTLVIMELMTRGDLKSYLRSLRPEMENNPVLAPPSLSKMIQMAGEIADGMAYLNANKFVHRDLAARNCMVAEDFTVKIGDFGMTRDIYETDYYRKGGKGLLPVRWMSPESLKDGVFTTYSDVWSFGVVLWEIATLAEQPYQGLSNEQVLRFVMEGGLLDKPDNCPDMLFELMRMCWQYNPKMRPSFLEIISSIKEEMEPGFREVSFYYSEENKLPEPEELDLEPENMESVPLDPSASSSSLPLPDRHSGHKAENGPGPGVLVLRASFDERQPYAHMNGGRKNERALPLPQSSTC
Sequence of Dual specificity protein kinase CLK4 (Homo sapiens) (Q9HAZ1 whole entry, looked up): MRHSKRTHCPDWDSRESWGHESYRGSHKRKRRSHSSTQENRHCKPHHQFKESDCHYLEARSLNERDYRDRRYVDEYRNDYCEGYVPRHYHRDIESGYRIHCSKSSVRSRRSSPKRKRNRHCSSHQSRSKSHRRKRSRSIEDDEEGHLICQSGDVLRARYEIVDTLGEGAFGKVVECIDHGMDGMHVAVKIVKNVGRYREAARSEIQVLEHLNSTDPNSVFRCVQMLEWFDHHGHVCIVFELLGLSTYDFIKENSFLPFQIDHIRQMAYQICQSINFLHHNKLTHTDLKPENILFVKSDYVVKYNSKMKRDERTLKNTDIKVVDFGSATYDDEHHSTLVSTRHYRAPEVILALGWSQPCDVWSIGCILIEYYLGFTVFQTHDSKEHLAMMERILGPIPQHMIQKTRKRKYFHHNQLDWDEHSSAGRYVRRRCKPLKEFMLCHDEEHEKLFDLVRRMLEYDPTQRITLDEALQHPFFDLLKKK
Sequence of Dual serine/threonine and tyrosine protein kinase (Homo sapiens) (Q6XUX3 whole entry): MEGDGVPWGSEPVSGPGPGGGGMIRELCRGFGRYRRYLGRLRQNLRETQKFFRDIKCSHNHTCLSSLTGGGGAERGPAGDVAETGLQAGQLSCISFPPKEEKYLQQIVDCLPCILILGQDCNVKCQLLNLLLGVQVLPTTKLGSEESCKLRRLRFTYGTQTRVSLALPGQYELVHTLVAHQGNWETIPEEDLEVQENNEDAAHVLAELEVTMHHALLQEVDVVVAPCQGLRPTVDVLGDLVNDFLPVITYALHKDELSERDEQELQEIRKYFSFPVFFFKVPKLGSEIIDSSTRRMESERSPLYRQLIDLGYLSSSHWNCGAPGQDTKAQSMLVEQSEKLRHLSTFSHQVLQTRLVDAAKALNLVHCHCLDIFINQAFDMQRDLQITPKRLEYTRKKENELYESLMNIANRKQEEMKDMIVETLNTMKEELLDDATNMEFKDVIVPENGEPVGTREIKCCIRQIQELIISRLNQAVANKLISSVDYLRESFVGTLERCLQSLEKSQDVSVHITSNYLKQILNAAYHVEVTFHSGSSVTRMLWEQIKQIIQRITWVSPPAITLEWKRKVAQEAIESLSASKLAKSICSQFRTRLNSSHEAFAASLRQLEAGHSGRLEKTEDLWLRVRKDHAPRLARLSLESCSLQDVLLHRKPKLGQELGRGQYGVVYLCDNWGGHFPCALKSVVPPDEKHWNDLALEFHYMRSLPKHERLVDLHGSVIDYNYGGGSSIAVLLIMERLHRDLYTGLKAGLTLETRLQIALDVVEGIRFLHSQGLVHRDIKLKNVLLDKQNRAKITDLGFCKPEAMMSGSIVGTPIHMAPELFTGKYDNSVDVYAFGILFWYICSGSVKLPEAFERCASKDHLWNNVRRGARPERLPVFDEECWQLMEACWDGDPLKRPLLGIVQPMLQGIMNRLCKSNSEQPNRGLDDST

Molecule `O=C(Nc1cccnc1)c1cc(-c2ccnc(F)c2)ccc1OCc1ccccc1` has an Activity [1] of 62%, an Activity [2] of 66% and an Activity [3] of 46%. It also gave an Activity [4] of 59%, an Activity [5] of 123% and an Activity [6] of 104%. It also gave an Activity [7] of 69%, an Activity [8] of 53% and an Activity [9] of 41%. For the same molecule, the Activity [10] was 26%, the Activity [11] was 38% and the Activity [12] was 67%. For the same molecule, the inhibition [13] was “inactive”, the AUClast [14] was 635.3 ng·h/mL and the Activity [15] was 56%. The Activity [16] was 114%, the Activity [17] was 58% and the Activity [18] was 120%. The Activity [19] was 115%, the Activity [20] was 104% and the Activity [21] was 119%. The Activity [22] was 23%, the Activity [23] was 48% and the Activity [24] was 57%.
